OXTR potentiator – potentiators of human oxytocin receptor | CHO-OTR cells, Fluo-8 calcium fluorescence, potentiator mode; 0% = oxytocin EC15, 100% = EC100 | activation, % at 3 µM | hit rate 0.061% among 320,000 | P30559;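 active means activation above that plate's cutoff, the mean activation of tested compounds plus 3 SD, cut at about 6.6% in these data, passing the limit was not always enough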;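 further: 100% uses oxytocin at 75 nM as the full agonist control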
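test system = CHO-OTR cells, human receptor | compound = single-point 3.0 µM | schedule = 6 min compound pre-incubation at room temperature, 100 s kinetic read | signal = Fluo-8 no-wash calcium dye fluorescence, excitation 470-495 nm, emission 515-575 nm | repeats = single well per compound, singlicate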
M4 ag – agonists of human muscarinic M4 receptor (CHRM4); CHO-K1 hM4/Gqi5, Fluo-8 calcium fluorescence; vehicle 0%, full acetylcholine response 100%; activation, % at 3 µM; hit rate 0.14% among 360,000; AID 624127; P08173;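 active means activation above the run mean over all test wells plus 3 SD, cut at about 32% in these data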;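 further: peak over basal fluorescence ratio per well then scaled between controls; 0% = DMSO wells and 100% = acetylcholine at EC100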
Target sequence (P08173 whole entry, looked up): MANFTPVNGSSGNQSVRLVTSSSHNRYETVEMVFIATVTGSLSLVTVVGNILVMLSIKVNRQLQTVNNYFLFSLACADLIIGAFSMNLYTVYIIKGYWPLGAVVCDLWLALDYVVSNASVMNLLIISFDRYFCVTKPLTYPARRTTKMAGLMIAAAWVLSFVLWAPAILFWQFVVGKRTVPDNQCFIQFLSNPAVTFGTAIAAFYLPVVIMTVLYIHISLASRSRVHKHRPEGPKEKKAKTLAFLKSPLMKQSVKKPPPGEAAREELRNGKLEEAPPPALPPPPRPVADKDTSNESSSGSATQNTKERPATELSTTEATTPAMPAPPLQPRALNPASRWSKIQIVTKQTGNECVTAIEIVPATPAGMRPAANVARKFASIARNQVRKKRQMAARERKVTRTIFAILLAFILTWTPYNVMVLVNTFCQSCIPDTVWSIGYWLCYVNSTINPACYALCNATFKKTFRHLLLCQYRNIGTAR
CHRM4 PAM – potentiates acetylcholine response at human M4 receptor. activation, % at 3 µM. CHO-K1 hM4/Gqi5, Fluo-8 calcium fluorescence, ACh EC20; 0% = ACh EC20, 100% = maximal ACh. hit rate 0.4% among 360,000. P08173;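 active means activation above its plate's cutoff, the mean activation of sample wells plus 3 SD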
CHRM4 antagonist – blocks acetylcholine activation of human M4 receptor. P08173. CHO-hM4 cells, ACh EC80, Fluo-8 calcium fluorescence. inhibition, % at 3 µM. hit rate 0.73% among 360,000;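 active means inhibition above its plate's cutoff, the mean inhibition of sample wells plus 3 SD, cut at about 27% in these data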;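 further: 0% = acetylcholine EC80 with DMSO and 100% = DMSO without agonist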
V1R ag counter – V1a receptor agonism, counter-screen for OXTR agonists; hit rate 0.25% among 320,000; activation, % at 3 µM; AID 2797; P37288; CHO-V1R cells, Fluo-8 calcium fluorescence, agonist mode; 0% DMSO, 100% 3 nM vasopressin;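 active means activation above the mean activation of all tested compounds plus 3 SD, per screening run, cut at about 20% in these data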;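 further: signal is peak over basal fluorescence ratio across a 100 second FLIPR read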
OXTR ag – human OXTR agonism | P30559 | CHO-OTR cells, Fluo-8 calcium fluorescence; normalized: DMSO 0%, oxytocin 100% | activation, % at 3 µM | hit rate 0.32% among 320,000 | AID 2435;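 active means activation above the mean of all tested compounds plus 3 SD, cutoff set per screening run, cut at about 20% in these data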;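 further: peak over basal fluorescence ratio from a 100 s FLIPR kinetic read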
Numbers without * were called inactive; . = no result shown. Only some compounds are listed: those with a hit (about 1.5% of all), similar ones and a draw of the others.

SMILES | OXTR potentiator | M4 ag | CHRM4 PAM | CHRM4 antagonist | V1R ag counter | OXTR ag
COc1ccc(-c2ccc3c(c2)c(-c2cccs2)c(-c2cc(OC)cc(OC)c2)n3C)cc1 | -2 | 1 | 11 | -6 | -1 | 2
O=C(CSc1nnc(-c2cccnc2)n1Cc1ccco1)Nc1cccc(O)c1 | -4 | 1 | 2 | -9 | 0 | 1
Cc1ccsc1CNC(=O)C1(C)CCN1C(C)C (stereo unspecified) | . | 1 | 0 | 8 | . | .
CCOC(=O)N1CCN(C(=O)COc2ccc(Cl)c(C)c2)CC1 | -18 | 2 | 7 | -7 | 1 | 0
COc1ccc2cc(S(=O)(=O)N3CCCCCC3)ccc2c1 | -12 | 1 | -7 | -3 | 0 | -1
CCN(CC)C1=CC2=CC(=C(C#N)C#N)CCC2CC1 (stereo unspecified) | -21 | 210* | -21 | 42* | 750* | 807*
COc1ccccc1-c1cc(C2CC2)nc(N)c1C#N | -5 | -2 | 10 | 1 | 0 | -2
c1ccc(-n2cnc3ccccc32)nc1 | -7 | 0 | 0 | -5 | -1 | 0
C[C@H]1CN([C@@H](C)CO)C(=O)c2cc(Br)cnc2O[C@@H]1CN(C)C(=O)c1ccncc1 | . | 1 | 1 | -10 | . | .
COCCCN(C(=S)NC(=O)c1ccc(C(C)(C)C)cc1)c1c(N)n(Cc2ccccc2)c(=O)[nH]c1=O | -7 | 2 | 27* | -2 | -1 | -2
COc1cccc(CN2CCC(C)(Oc3cccc(Cl)c3)C2)c1OC (stereo unspecified) | . | 4 | -5 | -13 | . | .
O=C(CSc1nc2ccccc2c(=O)n1Cc1ccco1)N1CCCCCC1 | -2 | 0 | 13 | 5 | -1 | -2
Cc1ccc(S(=O)(=O)N2CCOCC2)cc1NC(=O)COC(=O)COc1ccc(C#N)cc1 | . | 3 | 8 | -3 | . | .
Cc1ccc(-c2c(C(=O)N/N=C/c3ccc(OC(C)C)cc3)nnn2-c2nonc2N)cc1 | 3 | 22 | 5 | -13 | 37* | 30*
Nc1cc(=O)[nH]c(SCC(=O)Nc2cccnc2Cl)n1 | -7 | 4 | 22* | -26 | 0 | 0
COc1ccc(OCc2cc(C(=O)NC(C)Cc3cnccn3)no2)c(Cl)c1 (stereo unspecified) | -3 | 9 | 6 | -11 | 3 | 1
COc1ccc(Cl)cc1NC(=O)c1cccc([N+](=O)[O-])c1O | . | 12 | 1 | -20 | . | .
O=C(Nc1ccc2nccnc2c1)Nc1ccccc1Cl | -7 | 4 | -6 | 12 | 3 | -1
O=C1NC(=S)SC1=Cc1ccccc1Cl | . | 10 | 0 | -15 | . | .
Cc1cc(C)cc(N(CCC(=O)Nc2nnc(C3CC3)s2)S(=O)(=O)c2ccc(Cl)cc2)c1 | -5 | 0 | 21* | 1 | 0 | -1
Cc1nc(-c2ccc(C(=O)Nc3cc(S(N)(=O)=O)ccc3C)cc2)cs1 | 4 | 1 | -11 | 30* | 1 | 1
COC(=O)c1ccccc1S(=O)(=O)N1CCC(C(=O)NCc2ccco2)CC1 | -4 | 1 | 23* | -4 | 0 | 0
CC(C)(O)C1CC[C@@](C)([C@@H]2CC[C@]3(C)[C@H]2[C@H](O)CC2[C@@]4(C)CCC(O)C(C)(C)C4C(OC4OC(CO)C(O)C(O)C4O[C@@H]4OCC(O)C(O)C4O)C[C@]23C)O1 (stereo partly specified) | -8 | 1 | -1 | 7 | 1 | 2
COc1cc(C=NO)nc(-c2ccccn2)c1 | . | 3 | 3 | -14 | . | .
Cn1c(=O)[nH]c(=O)c2c1nc(N1CCOCC1)n2CCc1ccccc1 | -1 | 1 | 0 | -1 | 0 | 2
SMILES | OXTR potentiator | M4 ag | CHRM4 PAM | CHRM4 antagonist | V1R ag counter | OXTR ag
CCOc1ccc(N2C(=O)CC(N3CC(C)OC(C)C3)C2=O)cc1 (stereo unspecified) | -8 | 0 | 9 | 2 | 0 | 0
O=C(COc1ccc(Cl)cc1Br)Nc1nnc(C2CC2)s1 | 0 | 1 | 1 | 6 | 0 | 1
CCN(CC)CCNC(=O)C12CC3CC(CC(C3)C1)C2 | -24 | 0 | -13 | 42* | 1 | 0
O=C(O)CCCCCCCCCCP(=O)(c1ccccc1)c1ccccc1 | -3 | 1 | 0 | 15 | 0 | 1
COc1ccc(CN(C)C(=O)c2ccc(NS(=O)(=O)c3ccc(F)cc3)cc2)c(OC)c1 | -11 | 3 | -9 | 13 | 4 | 0
Cc1ccc(S(=O)(=O)Nc2cccc3ncccc23)s1 | -2 | 2 | -2 | 28* | 1 | 0
CCOC(=O)c1sc(=NC(=O)c2ccc(C)cc2)n(C)c1C | -11 | 1 | -1 | -5 | -1 | -2
COc1cc2c(cc1Cl)/C(=C\CCN(C)C)c1ccccc1S2 | -1 | 8 | -35 | 33* | 3 | 8
O=C(NC1CCCC1)C(c1ccccc1)n1c(-c2cccc3ccccc23)nc2ccccc21 (stereo unspecified) | . | -1 | -15 | 74* | . | .
O=C(Nc1ncc(Cc2ccc(SC(F)F)cc2)s1)c1ccc(OC(F)F)cc1 | -8 | 3 | 21* | 7 | 25* | 23*
Cc1ccc(OCC(O)CN2C(=O)NC(C)(C)C2=O)c(C)c1 (stereo unspecified) | -3 | 3 | 19* | -7 | 0 | 0
C[C@@H]1CN([C@@H](C)CO)S(=O)(=O)c2ccc(Br)cc2O[C@H]1CN(C)C(=O)Cc1cccnc1 | . | 1 | 0 | -8 | . | .
O=C(Nc1nnc(-c2ccccc2)o1)c1nc2ccccc2s1 | -9 | 3 | 7 | -6 | 83* | 88*
COc1ccccc1CNC(=O)C(CCSC)NC(=O)C1CCC(C)CC1 (stereo unspecified) | -22 | -1 | 5 | -2 | -2 | -3
O=C(NCc1ccccc1CN1CCCC1)c1ccc(Cl)c(N2CCCC2=O)c1 | 0 | -1 | -3 | 10 | 0 | 0
COc1ccc(OC)c(-c2nnc3n2N=C(c2ccc(OC)c(OCC4CC4)c2)CS3)c1 | -9 | 5 | -9 | 29* | -1 | -1
CC1CCN(Cc2ccc(NC(=O)C3CCN(c4nnc(-n5cccc5)s4)CC3)cc2)CC1 | -6 | 5 | -16 | 33* | -1 | 0
CCN(C(=O)c1ccc(=O)[nH]c1)c1c(N)n(Cc2ccccc2)c(=O)[nH]c1=O | 7 | 1 | 22* | 5 | 0 | 1
NS(=O)(=O)c1ccc(Nc2nc(-c3cccc([N+](=O)[O-])c3)cs2)cc1 | -7 | 6 | -16 | 0 | -1 | -1
CCc1ccc(OCC(=O)NNC(=O)c2cnccn2)c(Br)c1 | -5 | 1 | 20* | -19 | 0 | -2
CC(C)C[C@H]1CNC(=S)N1CC1CCN(CC2CCC(C(C)(C)C)CC2)CC1 (stereo partly specified) | . | 4 | -17 | 50* | . | .
COCc1ccc(CN2CCC(C(=O)Nc3cccc(-c4cccc(Cl)c4)c3)CC2)o1 | -16 | 21 | -13 | 10 | 28* | 23*
